Data from ChEMBL document CHEMBL3804761, “Synthesis of a stable and orally bioavailable englerin analogue” (Bioorg Med Chem Lett, 2016).

Tests used:
Type in all cases: functional
[1] = system: SN12C; experiment: Growth inhibition of human SN12C cells assessed as cell growth at 10 uM incubated for 48 hrs by sulforhodamine B assay relative to control; details: read-out: Activity
Outline: (§1)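 Run in the standard NCI 60-cell-line screen. Cells were exposed to drug for two days, and the read-out was sulforhodamine B staining. Compound was tested at a single final concentration of 10 µM in every line, and results are reported as growth percent.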

[2] = Growth inhibition of human BT549 cells incubated for 48 hrs by sulforhodamine B assay; details: BT-549, 48 h
Outline: (§2)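 NCI 60-cell-line panel, standard protocol. Cells exposed to compound for two days, growth read by sulforhodamine B staining. Tested at five 10-fold dilutions, top concentration 100 µM, to give dose-response curves.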

[3] = system: Malme-3M; experiment: Growth inhibition of human MALME-3M cells incubated for 48 hrs by sulforhodamine B assay; outline: as §2
[4] = system: SK-MEL-5; experiment: Growth inhibition of human SK-MEL-5 cells incubated for 48 hrs by sulforhodamine B assay; details: SK-MEL-5, 48 h; outline: as §2
[5] = system: MCF7; experiment: Growth inhibition of human MCF7 cells assessed as cell growth at 10 uM incubated for 48 hrs by sulforhodamine B assay relative to control; details: MCF7, 48 h, read-out: Activity; outline: as §1
[6] = system: M14; experiment: Growth inhibition of human M14 cells incubated for 48 hrs by sulforhodamine B assay; details: M14, 48 h; outline: as §2
[7] = system: CCRF-CEM; experiment: Growth inhibition of human CCRF-CEM cells assessed as cell growth at 10 uM incubated for 48 hrs by sulforhodamine B assay relative to control; details: read-out: Activity
Outline: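 Single-dose screen in the NCI 60-cell-line panel at one final concentration of 10 µM. Two-day drug exposure with a sulforhodamine B endpoint. Values are growth percent for each cell line.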

[8] = Growth inhibition of human IGROV1 cells assessed as cell growth at 10 uM incubated for 48 hrs by sulforhodamine B assay relative to control; details: IGROV-1, 48 h, read-out: Activity; outline: as §1
[9] = Growth inhibition of human UO31 cells incubated for 48 hrs by sulforhodamine B assay; details: UO-31, 48 h
Outline: (§3)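 Tested in the standard NCI 60-cell-line protocol with two-day drug exposure and a sulforhodamine B endpoint. Compounds were first screened at a single final concentration of 10 µM, reported as growth percent. They were then run as five 10-fold dilutions starting from a high concentration of 100 µM to give dose-response curves.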

[10] = Growth inhibition of human RXF393 cells assessed as cell growth at 10 uM incubated for 48 hrs by sulforhodamine B assay relative to control; details: RXF 393, 48 h, read-out: Activity; outline: as §1
[11] = Growth inhibition of human IGROV1 cells incubated for 48 hrs by sulforhodamine B assay; details: IGROV-1, 48 h; outline: as §2
[12] = system: HT-29; experiment: Growth inhibition of human HT-29 cells assessed as cell growth at 10 uM incubated for 48 hrs by sulforhodamine B assay relative to control; details: HT-29, 48 h, read-out: Activity; outline: as §1
[13] = Growth inhibition of human SKOV3 cells incubated for 48 hrs by sulforhodamine B assay; details: SK-OV-3, 48 h; outline: as §3
[14] = system: U-251; experiment: Growth inhibition of human U251 cells incubated for 48 hrs by sulforhodamine B assay; details: U-251, 48 h; outline: as §3
[15] = Growth inhibition of human LOXIMVI cells incubated for 48 hrs by sulforhodamine B assay; details: LOX IMVI; outline: as §2
[16] = Growth inhibition of human HCT116 cells assessed as cell growth at 10 uM incubated for 48 hrs by sulforhodamine B assay relative to control; details: HCT-116, 48 h, read-out: Activity; outline: as §1
[17] = system: A549; experiment: Growth inhibition of human A549/ATCC cells assessed as cell growth at 10 uM incubated for 48 hrs by sulforhodamine B assay relative to control; details: A549, 48 h, read-out: Activity; outline: as §1
[18] = system: NCI-H23; experiment: Growth inhibition of human NCI-H23 cells assessed as cell growth at 10 uM incubated for 48 hrs by sulforhodamine B assay relative to control; details: NCI-H23, 48 h, read-out: Activity; outline: as §1
[19] = Growth inhibition of human OVCAR3 cells assessed as cell growth at 10 uM incubated for 48 hrs by sulforhodamine B assay relative to control; details: OVCAR-3, 48 h, read-out: Activity; outline: as §1
[20] = system: MCF7; experiment: Growth inhibition of human MCF7 cells incubated for 48 hrs by sulforhodamine B assay; details: MCF7, 48 h; outline: as §2
[21] = Growth inhibition of human SNB75 cells incubated for 48 hrs by sulforhodamine B assay; details: SNB-75, 48 h; outline: as §3
[22] = system: K562; experiment: Growth inhibition of human K562 cells assessed as cell growth at 10 uM incubated for 48 hrs by sulforhodamine B assay relative to control; details: K562, 48 h, read-out: Activity; outline: as §1
[23] = system: MDA-MB-435; experiment: Growth inhibition of human MDA-MB-435 cells incubated for 48 hrs by sulforhodamine B assay; details: MDA-MB-435, 48 h; outline: as §2
[24] = system: MDA-MB-435; experiment: Growth inhibition of human MDA-MB-435 cells assessed as cell growth at 10 uM incubated for 48 hrs by sulforhodamine B assay relative to control; details: MDA-MB-435, 48 h, read-out: Activity; outline: as §1
[25] = Growth inhibition of human SW620 cells assessed as cell growth at 10 uM incubated for 48 hrs by sulforhodamine B assay relative to control; details: SW-620, 48 h, read-out: Activity; outline: as §1
[26] = system: CCRF-CEM; experiment: Growth inhibition of human CCRF-CEM cells incubated for 48 hrs by sulforhodamine B assay; outline: as §2
[27] = system: NCI-H322M; experiment: Growth inhibition of human NCI-H322M cells assessed as cell growth at 10 uM incubated for 48 hrs by sulforhodamine B assay relative to control; details: read-out: Activity; outline: as §1
[28] = Growth inhibition of human TK10 cells assessed as cell growth at 10 uM incubated for 48 hrs by sulforhodamine B assay relative to control; details: TK-10, 48 h, read-out: Activity
Outline: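 NCI 60-cell line standard protocol, one-dose screen: single final concentration 10 µM, 2-day drug exposure, sulforhodamine B (SRB) endpoint; read-out is growth percent relative to untreated control.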

[29] = system: SK-MEL-28; experiment: Growth inhibition of human SK-MEL-28 cells assessed as cell growth at 10 uM incubated for 48 hrs by sulforhodamine B assay relative to control; details: SK-MEL-28, 48 h, read-out: Activity; outline: as §1
[30] = read-out: pLC50 (the source's name) (converted)

CC(C)[C@@]12C[C@@H](NC(=O)CO)[C@@](C)(O1)[C@@H]1CC[C@@H](C)[C@H]1[C@@H]2OC(=O)/C=C/C1CCCCC1
30.2 µM: TGI ([9]; read-out: pTGI (converted))
128%: growth at 10 µM [7]
98.9%: growth at 10 µM [29]
94.1%: growth at 10 µM [28]
110%: growth at 10 µM [19]
96.5%: growth at 10 µM [22]
94%: growth at 10 µM [5]
86.7%: growth at 10 µM [1]
97.4%: growth at 10 µM [12]
102%: growth at 10 µM [24] | growth at 10 µM [25]
97.7%: growth at 10 µM [27]
10 µM: GI50 [9]
99.4%: growth at 10 µM [18]
95.4%: growth at 10 µM [10]
> 44.7 µM: GI50 [2] | CC50 [2, 30] | TGI ([2]; read-out: pTGI (converted)) | GI50 [3] | LC50 [3] | TGI ([3]; read-out: pTGI (converted)) | GI50 [4] | LC50 [4] | TGI ([4]; read-out: pTGI (converted)) | GI50 [6] | LC50 [6] | TGI ([6]; read-out: pTGI (converted)) | CC50 [9, 30] | GI50 [11] | CC50 [11, 30] | TGI ([11]; read-out: pTGI (converted)) | GI50 [13] | LC50 [13] | TGI ([13]; read-out: pTGI (converted)) | GI50 [14] | LC50 (concentration giving 50% net cell kill) [14] | TGI ([14]; read-out: pTGI (converted)) | GI50 [15] | LC50 [15] | TGI ([15]; read-out: pTGI (converted)) | GI50 [20] | CC50 [20, 30] | TGI ([20]; read-out: pTGI (converted)) | GI50 [21] | LC50 [21] | TGI ([21]; read-out: pTGI (converted)) | GI50 [23] | LC50 [23] | TGI ([23]; read-out: pTGI (converted)) | GI50 [26] | CC50 [26, 30] | TGI ([26]; read-out: pTGI (converted))
92%: growth at 10 µM [17]
103%: growth at 10 µM [8] | growth at 10 µM [16]
